The source of these data is ChEMBL document CHEMBL1154117, “Synthesis and evaluation of a novel series of quinoline derivatives with immunosuppressive activity” (Bioorg Med Chem, 2009).

The structures appear in SMILES notation.

A short description of data set [1]: Cytotoxicity against BALB/c mouse splenocytes at 10 uM after 48 hrs by MTT assay. The conditions noted are these: read-out: INH. In kind it is cell-based, Splenocyte. A digest of the protocol: (§1)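 BALB/c spleen single-cell suspension, erythrocytes depleted with Tris-buffered NH4Cl (0.155 M NH4Cl, 16.5 mM Tris, pH 7.2). Cells cultured in RPMI-1640 with 10% FBS and compound diluted from DMSO stock (0.1% DMSO in control). Medium-alone cells served as control. MTT (5 mg/mL) added 4 h before end of culture, then SDS/DMF lysis buffer (pH 7.2) for 6 h. Absorbance read at 570 nm and growth inhibition % calculated.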
(Tetrazolium dyes change colour on reduction, which living cells bring about.)

The nature of data set [2]: Immunosuppressive activity in BALB/c mouse splenocytes assessed as inhibition of concanavalin A-induced cell proliferation at 10 uM after 48 hrs by MTT assay. In kind it is functional. Particulars: Splenocyte. The procedure, abridged:
(§2)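 Spleen cells (5 × 10⁵) from male BALB/c mice aged 6–8 weeks, erythrocytes lysed, stimulated with ConA 5 μg/mL in RPMI-1640/10% FBS. Compounds diluted from DMSO stock. ConA-stimulated cells used as control. Proliferation read by MTT added 4 h before end of culture, SDS/DMF lysis for 6 h, absorbance at 570 nm.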

Data set [3] in a line: Immunosuppressive activity in BALB/c mouse splenocytes assessed as inhibition of concanavalin A-induced cell proliferation at 30 uM after 48 hrs by MTT assay. In kind it is functional. Particulars: Splenocyte. The procedure, abridged: as §2
The nature of data set [4]: Immunosuppressive activity in BALB/c mouse splenocytes assessed as inhibition of concanavalin A-induced cell proliferation at 100 uM after 48 hrs by MTT assay. In kind it is functional. The conditions noted are these: Splenocyte. A digest of the protocol:
as §2

Data set [5] in a line: Cytotoxicity against BALB/c mouse splenocytes at 30 uM after 48 hrs by MTT assay. In kind it is cell-based, Splenocyte. Particulars: read-out: INH. The procedure, abridged:
as §1

Data set [6] is described as follows: Cytotoxicity against BALB/c mouse splenocytes at 100 uM after 48 hrs by MTT assay. The format is cell-based, Splenocyte. The conditions noted are these: read-out: INH. A digest of the protocol: as §1
Data set [7] deals with Splenocyte. Nature of the data set: Immunosuppressive activity against concanavalin A-induced BALB/c mouse splenocytes assessed as inhibition of [3H]thymidine incorporation at 1 uM by liquid scintillation counting. In kind it is functional.
Data set [8] relates to Splenocyte. Nature of the data set: Immunosuppressive activity against concanavalin A-induced BALB/c mouse splenocytes assessed as inhibition of [3H]thymidine incorporation at 10 uM by liquid scintillation counting. The format is functional. For orientation: Incorporation of labelled thymidine or its analogues reports DNA synthesis.
The subject of data set [9] is Splenocyte. Nature of the data set: Immunosuppressive activity against concanavalin A-induced BALB/c mouse splenocytes assessed as inhibition of [3H]thymidine incorporation at 30 uM by liquid scintillation counting. In kind it is functional.
The test system of data set [10] is T-cell. Nature of the data set: Immunosuppressive activity against concanavalin A-induced BALB/c mouse splenocytes assessed as T-cells activation at 1 uM after 24 hrs by FACS assay. The format is functional. A digest of the protocol:
(§3)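 Male BALB/c splenocytes (6–8 weeks), 5 × 10⁵, stimulated with ConA 5 μg/mL, with or without compound. After 24 h, cells washed twice in cold PBS and stained with CD25-FITC and CD4-APC for 30 min at 4 °C. Washed again and analysed by flow cytometry as the CD4+CD25+/CD4+ percentage.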
In general terms: In flow cytometry, cells or beads pass a laser one at a time.

For data set [11], the system named is T-cell. In words: Immunosuppressive activity against concanavalin A-induced BALB/c mouse splenocytes assessed as T-cells activation at 3 uM after 24 hrs by FACS assay. In kind it is functional. The procedure, abridged:
as §3

Data set [12] relates to T-cell. In words: Immunosuppressive activity against concanavalin A-induced BALB/c mouse splenocytes assessed as T-cells activation at 10 uM after 24 hrs by FACS assay. In kind it is functional. The procedure, abridged: as §3
The test system of data set [13] is T-cell. Nature of the data set: Immunosuppressive activity against concanavalin A-induced BALB/c mouse splenocytes assessed as T-cells activation at 30 uM after 24 hrs by FACS assay. In kind it is functional. The procedure, abridged: as §3
Data set [14] can be described thus: Immunosuppressive activity in BALB/c mouse splenocytes assessed as inhibition of concanavalin A-induced cell proliferation at 1 uM after 48 hrs by MTT assay. The format is functional. The conditions noted are these: Splenocyte. The procedure, abridged: as §2

For `COc1cc(OC)c2c(OC(=O)c3ccccc3[N+](=O)[O-])ccnc2c1`, the cytotoxicity at 48 h, 10 µM in data set [1] was 10.7%. Further, the results for the inhibition at 10 µM (in data set [2]; in the data set on Splenocyte [8]) were 38.6% and 21.1%, respectively. The values for the inhibition at 30 µM (in data set [3]; in the data set with Splenocyte [9]) were 75.2% and 64.6%, respectively. In [4], the inhibition (in general, the change of the read-out against control, counted positive when it falls) at 100 µM came out at 90.5%. For the same compound, the cytotoxicity at 48 h, 30 µM in data set [5] amounted to 32%. Besides, the cytotoxicity at 48 h, 100 µM in [6] turned out to be 33.4%. Moreover, the inhibition at 1 µM with Splenocyte [7] turned out to be 10.2%. Also, the Activity came to 94.79% in the data set with T-cell [10], 94.01% in the data set on T-cell [11], 92.75% with T-cell [12] and 86.19% in the data set with T-cell [13].
As to `COc1cc(OC)c2c(OC(=O)c3ccccc3C)ccnc2c1`, the cytotoxicity at 48 h, 10 µM in data set [1] was found to be 9.4%. Moreover, the inhibition at 10 µM in data set [2] was 70.3%; in the data set on Splenocyte [8], 55.4%. Further, the values for the inhibition at 30 µM (in data set [3]; with Splenocyte [9]) were 91.4% and 94.6%, respectively. Further, the inhibition at 100 µM in [4] was 92.2%. Besides, the cytotoxicity at 48 h, 30 µM in data set [5] is 53.9%. For the same compound, the cytotoxicity at 48 h, 100 µM in data set [6] is 64%. In addition, in the data set on Splenocyte [7], the inhibition at 1 µM was 2.2%. Moreover, the Activity with T-cell [10] turned out to be 93.81%; in the data set with T-cell [11] it was 92.54%; in the data set on T-cell [12] it was 85.45%; with T-cell [13], 75.65%.
`COc1cc(OC)c2c(OS(=O)(=O)c3ccc(C)cc3)ccnc2c1`: the cytotoxicity at 48 h, 10 µM in data set [1] amounted to 6.2%. The inhibition at 10 µM in [2] came to 82.3%; in the data set with Splenocyte [8], 87.7%. Further, the values for the inhibition at 30 µM (in [3]; in the data set on Splenocyte [9]) were 94.7% and 98.9%, respectively. The inhibition at 100 µM in [4] was found to be 94.2%. Moreover, the cytotoxicity at 48 h, 30 µM in [5] was 5.4%. For the same compound, in [6], the cytotoxicity at 48 h, 100 µM was 13.2%. The inhibition at 1 µM with Splenocyte [7] was 12.9%. Also, the Activity with T-cell [10] is on record as 85.74%; with T-cell [11], 81.66%; in the data set on T-cell [12], 68.39%; in the data set with T-cell [13], 13.7%.
In the case of `C/C=C/C[C@@H](C)[C@@H](O)[C@H]1C(=O)N[C@@H](CC)C(=O)N(C)CC(=O)N(C)[C@@H](CC(C)C)C(=O)N[C@@H](C(C)C)C(=O)N(C)[C@@H](CC(C)C)C(=O)N[C@@H](C)C(=O)N[C@H](C)C(=O)N(C)[C@@H](CC(C)C)C(=O)N(C)[C@@H](CC(C)C)C(=O)N(C)[C@@H](C(C)C)C(=O)N1C` [CYCLOSPORINE], the inhibition at 1 µM in data set [14] turned out to be 86.4%. The Activity in the data set with T-cell [10] is reported as 35.14%.
